Measured values as given in ChEMBL document CHEMBL1687886, “N-cyclic bay-substituted perylene G-quadruplex ligands have selective antiproliferative effects on cancer cells and induce telomere damage” (J Med Chem, 2011).
The source made the active and inactive calls. No cut-off for these calls is given here.

Columns and labels:
BJ [1] = assay: Antiproliferative activity against human BJ cells expressing SV40 early region EHLT at 3 uM after 24 hrs by Coulter counter method; assay type: functional, cell-based; settings: TDE = time-dependent effect
How it was run: (§1)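 Cells seeded at 5 ×10^4 per dish; compounds freshly dissolved and added to the medium 24 h after plating, at 0.5 μM or 3 μM (3 μM only for one derivative). Cell number by Coulter counting and viability by trypan blue exclusion daily, day 1 to day 8. Growth inhibition of treated vs untreated cells calculated at days 2, 4, 6 and 8. Representative experiments in quintuplicate, SD shown.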

Nucleic Acid [2] = assay: Stabilization of 21-mer human F21T G4-telomeric quadruplex assessed as change in melting temperature at 1 uM by FRET assay; assay type: nucleic-acid assay
BJ [3] = assay: Induction of DNA damage response in human BJ cells expressing SV40 early region EHLT assessed as phosphorylation of gamma H2AX at 3 uM after 24 hrs by immunofluorescence; assay type: functional, cell-based
How it was run: (§2)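 BJ-EHLT and BJ-hTERT fibroblasts exposed to a range of concentrations for 24 h. Fixed in 2% formaldehyde, permeabilized in 0.25% Triton X-100, immunostained for γ-H2AX and 53BP1. Percentage of positive cells scored. Three independent experiments, SD.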

Nucleic Acid [4] = assay: Binding affinity to human DK66 duplex DNA structure assessed as first step association constant by electrospray ionization mass spectrometry; assay type: nucleic-acid assay
How it was run: (§3)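 ESI-MS in 150 mM ammonium acetate; DNA 5 μM final (per duplex or quadruplex unit); ligand at drug/DNA ratios 0.5 to 4. Methanol (15%) added just before injection, after binding equilibrium. K1 and K2 for 1:1 and 2:1 complexes, and % bound DNA, taken from relative peak intensities assuming equal response factors. At least three repeats.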

Nucleic Acid [5] = assay: Binding affinity to human 21-TT G-quadruplex DNA structure assessed as first step association constant by electrospray ionization mass spectrometry; assay type: nucleic-acid assay; how it was run: as §3
Nucleic Acid [6] = assay: Binding affinity to human DK66 duplex DNA structure assessed as bound DNA at 5:20 DNA to drug ratio by electrospray ionization mass spectrometry; assay type: nucleic-acid assay; how it was run: as §3
BJ [7] = assay: Growth inhibition of human BJ cells expressing SV40 early region EHLT at 3 uM on day 8 after 24 hrs trypan blue assay; assay type: functional; settings: read-out: GI; how it was run: as §1
BJ [8] = assay: Induction of DNA damage response in human BJ cells expressing human TERT assessed as phosphorylation of gamma H2AX after 24 hrs by immunofluorescence; assay type: functional, cell-based; how it was run: as §2
Nucleic Acid [9] = assay: Binding affinity to human 21-TT G-quadruplex DNA structure assessed as bound DNA at 5:10 DNA to drug ratio by electrospray ionization mass spectrometry; assay type: nucleic-acid assay; how it was run: as §3
BJ [10] = assay: Antiproliferative activity against human BJ cells expressing TERT at 0.5 uM after 2 to 8 days by trypan blue assay; assay type: cell-based; how it was run: as §1
Nucleic Acid [11] = assay: Binding affinity to human 21-TT G-quadruplex DNA structure assessed as second step association constant by electrospray ionization mass spectrometry; assay type: nucleic-acid assay; how it was run: as §3
Nucleic Acid [12] = assay: Stabilization of human duplex DNA T-loop assessed as change in melting temperature at 1 uM by FRET assay; assay type: nucleic-acid assay
BJ [13] = assay: Induction of DNA damage response in human BJ cells expressing human TERT assessed as phosphorylation of […] after 24 hrs by immunofluorescence; assay type: functional, cell-based; how it was run: as §2
Nucleic Acid [14] = assay: Binding affinity to human 21-TT G-quadruplex DNA structure at 1:1 DNA to calf thymus DNA ratio by competitive inhibition assay; assay type: nucleic-acid assay; set-up: concentration or dose not given beside the values
How it was run: (§4)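 ESI-MS competition: quadruplex DNA and ligand each 5 μM final, plus calf thymus DNA at duplex/quadruplex ratios 1 and 5 (by phosphate concentration), in ammonium acetate. Percentage bound quadruplex and normalized bound quadruplex (N%) measured by mass spectrometry. SD over at least three independent experiments.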

Nucleic Acid [15] = assay: Binding affinity to human 21-TT G-quadruplex DNA structure assessed as bound DNA at 5:5 DNA to drug ratio by electrospray ionization mass spectrometry; assay type: nucleic-acid assay; how it was run: as §3
Nucleic Acid [16] = assay: Binding affinity to human 21-TT G-quadruplex DNA structure at 1:5 DNA to calf thymus DNA ratio by competitive inhibition assay; assay type: nucleic-acid assay; set-up: concentration or dose not given beside the values; how it was run: as §4
BJ [17] = assay: Cell cycle arrest in human BJ cells expressing TERT assessed as accumulation at G2/M stage at 0.5 uM after 72 hrs by propidium iodide staining based flow cytometry (reference value: 5%); assay type: ADME
Nucleic Acid [18] = assay: Binding affinity to human DK66 duplex DNA structure assessed as second step association constant by electrospray ionization mass spectrometry; assay type: nucleic-acid assay; how it was run: as §3
BJ [19] = assay: Cell cycle arrest in human BJ cells expressing TERT assessed as accumulation at S stage at 0.5 uM after 72 hrs by propidium iodide staining based flow cytometry (reference value: 10%); assay type: ADME
Nucleic Acid [20] = assay: Binding affinity to human DK66 duplex DNA structure assessed as bound DNA at 5:10 DNA to drug ratio by electrospray ionization mass spectrometry; assay type: nucleic-acid assay; how it was run: as §3
BJ [21] = assay: Cell cycle arrest in human BJ cells expressing TERT assessed as accumulation at G2/M stage at 0.5 uM after 48 hrs by propidium iodide staining based flow cytometry (reference value: 6%); assay type: ADME
BJ [22] = assay: Antiproliferative activity against human BJ cells expressing SV40 early region EHLT at 0.5 uM after 24 hrs by Coulter counter method; assay type: functional, cell-based; how it was run: as §1
BJ [23] = assay: Cell cycle arrest in human BJ cells expressing TERT assessed as accumulation at G0/G1 stage at 0.5 uM after 48 hrs by propidium iodide staining based flow cytometry (reference value: 80%); assay type: ADME
BJ [24] = assay: Cell cycle arrest in human BJ cells expressing TERT assessed as accumulation at G0/G1 stage at 0.5 uM after 24 hrs by propidium iodide staining based flow cytometry (reference value: 61%); assay type: ADME
[25] = molecular target: Telomerase reverse transcriptase (Homo sapiens, UniProt O14746); assay: Inhibition of human Telomerase activity in cell free system by TRAP assay
How it was run: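 Cell-free TRAP: protein extract incubated with compound at 1 to 50 μM so telomerase elongates the substrate oligonucleotide. Before PCR, phenol/chloroform/isoamyl-alcohol (50:49:1) extraction removes the ligand and DNA is precipitated overnight at -20 °C. Amplification uses a 36 bp ITAS; products are resolved on 12% PAGE and stained with SYBR Green. Signals are corrected by the no-extract control and normalized to untreated, giving dose-response IC50. Mean of three experiments.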

BJ [26] = assay: Induction of DNA damage response in human BJ cells expressing SV40 early region EHLT assessed as phosphorylation of gamma H2AX at 0.25 uM after 24 hrs by immunofluorescence method; assay type: functional, cell-based; how it was run: as §2
BJ [27] = assay: Cell cycle arrest in human BJ cells expressing TERT assessed as accumulation at S stage at 0.5 uM after 96 hrs by propidium iodide staining based flow cytometry (reference value: 9%); assay type: ADME
BJ [28] = assay: Cell cycle arrest in human BJ cells expressing TERT assessed as accumulation at G2/M stage at 0.5 uM after 24 hrs by propidium iodide staining based flow cytometry (reference value: 17%); assay type: ADME
BJ [29] = assay: Growth inhibition of human BJ cells expressing SV40 early region EHLT at 0.5 uM on day 8 by trypan blue assay; assay type: functional; settings: 192 h, read-out: GI; how it was run: as §1
BJ [30] = assay: Cell cycle arrest in human BJ cells expressing TERT assessed as accumulation at S stage at 0.5 uM after 24 hrs by propidium iodide staining based flow cytometry (reference value: 21%); assay type: ADME
BJ [31] = assay: Cell cycle arrest in human BJ cells expressing TERT assessed as accumulation at G2/M stage at 0.5 uM after 96 hrs by propidium iodide staining based flow cytometry (reference value: 4%); assay type: ADME
BJ [32] = assay: Cell cycle arrest in human BJ cells expressing TERT assessed as accumulation at G0/G1 stage at 0.5 uM after 72 hrs by propidium iodide staining based flow cytometry (reference value: 83%); assay type: ADME
BJ [33] = assay: Cell cycle arrest in human BJ cells expressing TERT assessed as accumulation at G0/G1 stage at 0.5 uM after 96 hrs by propidium iodide staining based flow cytometry (reference value: 86%); assay type: ADME
Nucleic Acid [34] = assay: Binding affinity to human DK66 duplex DNA structure assessed as bound DNA at 5:5 DNA to drug ratio by electrospray ionization mass spectrometry; assay type: nucleic-acid assay; how it was run: as §3
BJ [35] = assay: Induction of DNA damage response in human BJ cells expressing SV40 early region EHLT assessed as phosphorylation of […] after 24 hrs by immunofluorescence method; assay type: functional, cell-based; how it was run: as §2
BJ [36] = assay: Cell cycle arrest in human BJ cells expressing TERT assessed as accumulation at S stage at 0.5 uM after 48 hrs by propidium iodide staining based flow cytometry (reference value: 12%); assay type: ADME

Telomerase reverse transcriptase, sequence (O14746 whole entry): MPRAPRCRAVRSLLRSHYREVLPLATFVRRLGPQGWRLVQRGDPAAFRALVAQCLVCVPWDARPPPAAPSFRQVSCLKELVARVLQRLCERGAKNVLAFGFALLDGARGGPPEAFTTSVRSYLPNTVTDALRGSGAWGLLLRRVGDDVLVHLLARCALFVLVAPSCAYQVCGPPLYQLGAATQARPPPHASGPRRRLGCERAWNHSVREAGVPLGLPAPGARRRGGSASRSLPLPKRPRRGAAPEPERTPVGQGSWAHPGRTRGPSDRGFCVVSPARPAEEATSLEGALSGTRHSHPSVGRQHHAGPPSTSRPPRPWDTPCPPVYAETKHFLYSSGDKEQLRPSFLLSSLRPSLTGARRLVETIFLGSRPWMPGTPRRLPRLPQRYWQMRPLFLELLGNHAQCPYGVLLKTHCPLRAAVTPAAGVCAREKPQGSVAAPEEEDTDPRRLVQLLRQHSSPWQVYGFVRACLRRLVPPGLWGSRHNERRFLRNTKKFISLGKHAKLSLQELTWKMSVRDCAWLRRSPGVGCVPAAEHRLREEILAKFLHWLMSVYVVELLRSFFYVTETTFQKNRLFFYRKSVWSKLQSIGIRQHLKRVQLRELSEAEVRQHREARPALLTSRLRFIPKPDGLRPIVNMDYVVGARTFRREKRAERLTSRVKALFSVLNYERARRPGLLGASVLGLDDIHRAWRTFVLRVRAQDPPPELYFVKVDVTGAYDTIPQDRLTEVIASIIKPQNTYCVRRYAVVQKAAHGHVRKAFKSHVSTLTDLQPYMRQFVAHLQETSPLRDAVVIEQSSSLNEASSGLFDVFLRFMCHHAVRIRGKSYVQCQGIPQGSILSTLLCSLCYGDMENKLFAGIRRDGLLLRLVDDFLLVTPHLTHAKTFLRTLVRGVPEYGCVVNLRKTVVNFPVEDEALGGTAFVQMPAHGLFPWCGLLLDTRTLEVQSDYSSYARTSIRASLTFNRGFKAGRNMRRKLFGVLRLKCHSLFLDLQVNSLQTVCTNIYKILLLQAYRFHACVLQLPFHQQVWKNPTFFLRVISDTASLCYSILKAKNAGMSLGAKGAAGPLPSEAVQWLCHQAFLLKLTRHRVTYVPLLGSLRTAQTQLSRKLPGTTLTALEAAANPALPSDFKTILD

Structure (SMILES)	ΔTm (Nucleic Acid [2])	log Ks (Nucleic Acid [4])	log Ks (Nucleic Acid [5])	Activity (Nucleic Acid [6])	Activity (BJ [8])	Activity (Nucleic Acid [9])	Activity (BJ [10])	log Ks (Nucleic Acid [11])	ΔTm (Nucleic Acid [12])	Activity (BJ [13])	Activity (Nucleic Acid [14])	Activity (Nucleic Acid [15])	Activity (Nucleic Acid [16])	further results
O=C1c2ccc3c4c(N5CCCCC5)cc5c6c(ccc(c7c(N8CCCCC8)cc(c2c37)C(=O)N1CCN1CCCCC1)c64)C(=O)N(CCN1CCCCC1)C5=O	18.7 °C	3.8	4.8	12%	Dose-dependent effect	33%	Toxic	4.6	0.2 °C	Dose-dependent effect	13%	22%	9%	Activity (BJ [1]): tde; Activity (BJ [3]): Active; inhibition of growth at 3 µM (BJ [7]): 50%
O=C1c2ccc3c4c(N5CCCCC5)cc5c6c(ccc(c7c(N8CCCCC8)cc(c2c37)C(=O)N1CCOCCN1CCCCC1)c64)C(=O)N(CCOCCN1CCCCC1)C5=O	9.3 °C	4.2	4.7	20%		34%		4.8	-0.2 °C		19%	23%	14%	
CN1CCN(CCOCCN2C(=O)c3ccc4c5c(N6CCCCC6)cc6c7c(ccc(c8c(N9CCCCC9)cc(c3c48)C2=O)c75)C(=O)N(CCOCCN2CCN(C)CC2)C6=O)CC1	5.2 °C	3.8	3.9	10%					-0.1 °C					
CNCCOCCN1C(=O)c2ccc3c4c(N5CCCCC5)cc5c6c(ccc(c7c(N8CCCCC8)cc(c2c37)C1=O)c64)C(=O)N(CCOCCNC)C5=O	12.9 °C	3.7	4.6	9%		37%		4.8	-0.4 °C			13%		
CN(C)CCCN1CCN(c2cc3c4c(ccc5c6ccc7c8c(ccc(c2c45)c86)C(=O)N(CCN2CCCCC2)C7=O)C(=O)N(CCN2CCCCC2)C3=O)CC1	35.5 °C	5.4	5.5		Dose-dependent effect	76%	Toxic	5	2.3 °C	Dose-dependent effect	46%	48%	32%	Activity (BJ [17]): 58%; log Ks (Nucleic Acid [18]): 4.9; Activity (BJ [19]): 7.3%; Activity (Nucleic Acid [20]): 66%; Activity (BJ [21]): 61.1%; Activity (BJ [22]; TDE = time-dependent effect, in the assay text read “after 2 to 8 days” for “after 24 hrs”): tde; Activity (BJ [23]): 35.4%; Activity (BJ [24]): 42%; IC50 [25]: 3 µM; Activity (BJ [26]): Active; Activity (BJ [27]): 7.6%; Activity (BJ [28]): 54.2%; inhibition of growth at 0.5 µM (BJ [29]): 50%; Activity (BJ [30]): 3.8%; Activity (BJ [31]): 54.2%; Activity (BJ [32]): 34.7%; Activity (BJ [33]): 38.2%; Activity (Nucleic Acid [34]): 43%; Activity (BJ [35]): Active; Activity (BJ [36]): 3.5%
CN1CCN(c2cc3c4c(ccc5c6c(N7CCN(C)CC7)cc7c8c(ccc(c2c45)c86)C(=O)N(CCN2CCCCC2)C7=O)C(=O)N(CCN2CCCCC2)C3=O)CC1	27.4 °C	4.9	5.4		Dose-dependent effect	77%	Toxic	5.6	2.9 °C	Dose-dependent effect	40%	45%	22%	Activity (BJ [17]): 58.2%; log Ks (Nucleic Acid [18]): 4.2; Activity (BJ [19]): 6.6%; Activity (Nucleic Acid [20]): 44%; Activity (BJ [21]): 55.2%; Activity (BJ [22]; in the assay text read “after 2 to 8 days” for “after 24 hrs”, TDE = time-dependent effect): tde; Activity (BJ [23]): 39.8%; Activity (BJ [24]): 35.1%; IC50 [25]: 10 µM; Activity (BJ [26]): Active; Activity (BJ [27]): 6.5%; Activity (BJ [28]): 51%; inhibition of growth at 0.5 µM (BJ [29]): 50%; Activity (BJ [30]): 13.9%; Activity (BJ [31]): 60.4%; Activity (BJ [32]): 35.2%; Activity (BJ [33]): 33.1%; Activity (Nucleic Acid [34]): 27%; Activity (BJ [35]): Active; Activity (BJ [36]): 5%
O=C1c2ccc3c4c(N5CCCCC5)cc5c6c(cc(N7CCCCC7)c(c7ccc(c2c37)C(=O)N1CCOCCN1CCCCC1)c64)C(=O)N(CCOCCN1CCCCC1)C5=O	13.1 °C	3.8	4.8	11%		30%		4.8	0.1 °C			20%		
CN(C)CCOCCN1C(=O)c2ccc3c4c(N5CCCCC5)cc5c6c(ccc(c7c(N8CCCCC8)cc(c2c37)C1=O)c64)C(=O)N(CCOCCN(C)C)C5=O	16.6 °C	4	4.6	16%		30%		4.9	0.9 °C			22.5%		
